Experimental data published in PMC4543588 (European journal of medicinal chemistry, 2015).
Each block holds one molecule with its values, some of them ahead of it. Ends that are not written are not given here.

What was measured:
human NMU2 = human NMU2 (Homo sapiens, UniProt Q9GZQ4); assay: cellular calcium signaling assay, HEK293 cells expressing recombinant human NMU2; assay type: cell-based
Procedure, shortened: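 HEK293 cells stably expressing human NMU2 were grown to ~90% confluence on poly-D-lysine, loaded 45 min at 37 °C with 2 μM fluo-4-AM in Krebs'-HEPES-BSA (pH 7.4), then equilibrated 5 min. After ligand addition, fluorescence (ex 485/em 520 nm) was read at 0.5 s intervals. Maximal [Ca2+]i change was fitted by four-parameter logistic for EC50. Emax given as % hNmU Emax; mean ± SEM, n≥4.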

human NMU1 = target: T1, human NMU1 (Homo sapiens, UniProt Q9HB89); assay: cellular calcium signaling assay, HEK293 cells expressing recombinant human NMU1; assay type: cell-based
T1 sequence (Q9HB89 1-426): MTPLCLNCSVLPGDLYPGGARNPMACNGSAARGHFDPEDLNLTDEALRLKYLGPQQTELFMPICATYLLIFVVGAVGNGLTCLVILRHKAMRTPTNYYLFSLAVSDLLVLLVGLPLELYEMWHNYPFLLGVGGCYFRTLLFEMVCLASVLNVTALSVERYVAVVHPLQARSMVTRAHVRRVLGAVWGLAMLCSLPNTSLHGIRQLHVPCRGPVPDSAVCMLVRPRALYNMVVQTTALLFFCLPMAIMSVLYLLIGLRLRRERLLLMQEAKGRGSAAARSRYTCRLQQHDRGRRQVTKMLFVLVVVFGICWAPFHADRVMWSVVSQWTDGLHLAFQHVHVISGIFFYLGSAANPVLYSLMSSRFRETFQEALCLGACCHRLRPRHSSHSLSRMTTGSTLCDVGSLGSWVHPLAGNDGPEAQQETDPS
Procedure, shortened: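 HEK293 cells stably expressing human NMU1, grown to ~90% confluence on poly-D-lysine, loaded 45 min at 37 °C with 2 μM fluo-4-AM in Krebs'-HEPES/0.1% BSA (pH 7.4), then equilibrated 5 min. Ligand added; fluorescence (ex 485/em 520 nm) read every 0.5 s. […] Four-parameter logistic fit gave EC50; Emax as % hNmU; n≥4.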

[1] = cited from earlier work
[2] = s.c. injection ref 39; cited from earlier work
[3] = test system: lysophosphatidic acid (LPA); assay: LPA levels in plasma of chronically treated DIO mice; assay type: in vivo, mouse; details: 1603 nmoles/kg; every 2 or 4 (NM4A) or 7 days (NM4-C16) for 21 days
Procedure, shortened: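 Ad libitum-fed male DIO C57BL/6 mice on a 60% kcal-fat diet (n=8/group) received s.c. vehicle or test compound in a phospholipid-based delivery system, 30 min before dark onset. Dosing was 1603 nmoles/kg every 2 or 4 days (2.2 mg/kg) or every 7 days (2.6 mg/kg) for 21 days. Plasma (100 μL) underwent solid-phase extraction and drying at 30–37 °C, then methanol reconstitution. 18:1, 18:2 and 20:4 LPA were quantified by LC-ESI-MS/MS.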

[4] = body distribution analysis in chronically treated DIO mice; assay type: in vivo, mouse; details: 2.2 mg/kg every 2 days for 28 days
Procedure, shortened: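 Male DIO C57BL/6 mice were given test compound chronically at 2.2 mg/kg (1603 nmoles/kg) every 2 days for 28 days, then killed. Organs and tissues were harvested, weighed and homogenised in 4 volumes of DMSO/ACN (1:1) with 0.1% TFA, then spun 10 min at 13000 rpm. Supernatants were analysed by triple-quadrupole LC/MS with a methylated analog as internal standard.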

water solubility = assay type: physicochemical

human NMU2, sequence (Q9GZQ4 whole entry): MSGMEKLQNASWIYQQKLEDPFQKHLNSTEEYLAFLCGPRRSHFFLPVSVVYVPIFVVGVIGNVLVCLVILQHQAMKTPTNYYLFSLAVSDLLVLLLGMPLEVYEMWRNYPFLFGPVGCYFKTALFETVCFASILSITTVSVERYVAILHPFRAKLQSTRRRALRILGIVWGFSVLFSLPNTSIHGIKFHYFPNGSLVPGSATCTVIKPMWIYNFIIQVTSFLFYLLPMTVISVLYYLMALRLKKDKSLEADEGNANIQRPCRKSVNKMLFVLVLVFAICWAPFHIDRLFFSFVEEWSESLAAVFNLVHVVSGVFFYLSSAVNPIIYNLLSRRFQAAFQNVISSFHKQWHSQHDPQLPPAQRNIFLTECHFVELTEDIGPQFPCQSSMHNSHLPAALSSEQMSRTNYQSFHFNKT

Molecule: Pal-Aib -FL- Phe -Arg- Pro-R-Asn-Aib [NM6]
NMU2 Emax at 10 μM as % hNmU Emax (human NMU2): 60.7±12.1 % hNmU Emax
NMU1 Emax at 10 μM as % hNmU Emax (human NMU1): 40.6±2.2 % hNmU Emax

Molecule: X(C-Ahx -FL- Phe -Arg- Pro-R-Asn-Ahx-C) [NM11]
NMU2 Emax at 10 μM as % hNmU Emax (human NMU2): 60.6±11.6 % hNmU Emax
NMU1 Emax at 10 μM as % hNmU Emax (human NMU1): 33.7±0.2 % hNmU Emax

Molecule: semaglutide
plasma half-life [1]: 160 h

Molecule: Pal-Aib -FL- Phe-N^MeR- Pro-R-N^MeN [NM31]
NMU2 Emax at 10 μM as % hNmU Emax (human NMU2): 17.9±1.5 % hNmU Emax
NMU1 Emax at 10 μM as % hNmU Emax (human NMU1): 13.8±2.0 % hNmU Emax

Molecule: X(C-Ahx -FL- Phe -Arg- Oic-R-Asn-Ahx-C) [NM12]
NMU2 Emax at 10 μM as % hNmU Emax (human NMU2): 70.0±6.0 % hNmU Emax
NMU1 Emax at 10 μM as % hNmU Emax (human NMU1): 30.00±6.0 % hNmU Emax

Molecule: NmU: endogenous peptide neuromedin U (FRVDEEFQSPFASQSRGYFLFRPRN-NH2; ends and bridges not checked; UniProt P48645 142-166, looked up)
half-life after subcutaneous (s.c.) injection [2]: less than 5 min

Molecule: CCCCCCCCCCCCCCCCNC(=O)CNCC(=O)NC(C)(C)C(=O)N[C@@H](Cc1ccccc1)C(=O)N[C@@H](CC(C)C)C(=O)N[C@@H](Cc1ccccc1)C(=O)N[C@@H](CCCNC(=N)N)C(=O)N1CCC[C@H]1C(=O)N[C@@H](CCCNC(=N)N)C(=O)N[C@@H](CC(N)=O)C(N)=O [NM4A, Ida^NHPal-Aib -FL- Phe -Arg- Pro-R-Asn]
plasma levels of LPA [3]: does not increase plasma levels of LPA
body distribution [4]: highest content of NM4A was detected in the plasma
water solubility (water solubility): limited water solubility

Molecule: X(C-Ahx -FL- Phe -Arg- Tic-R-Asn-Ahx-C) [NM13]
NMU2 Emax at 10 μM as % hNmU Emax (human NMU2): 39.3±8.8 % hNmU Emax
NMU1 Emax at 10 μM as % hNmU Emax (human NMU1): 60.4±13.8 % hNmU Emax

Next, values leading:

NMU2 Emax at 10 μM as % hNmU Emax (human NMU2): 67.0±16.5 % hNmU Emax
NMU1 Emax at 10 μM as % hNmU Emax (human NMU1): 22.9±3.8 % hNmU Emax
Molecule: Pal-Aib -FL- N^MeF -Arg- Pro-R-N^MeN [NM35]

NMU2 Emax at 10 μM as % hNmU Emax (human NMU2): 19.2±2.0 % hNmU Emax
NMU1 Emax at 10 μM as % hNmU Emax (human NMU1): 20.6±1.9 % hNmU Emax
Molecule: Pal-Aib -FL- α^MeF -Arg- Pro-R-N^MeN [NM33]

NMU2 Emax at 10 μM as % hNmU Emax (human NMU2): 28.6±7.9 % hNmU Emax
NMU1 Emax at 10 μM as % hNmU Emax (human NMU1): 15.9±6.6 % hNmU Emax
Molecule: Pal-Aib -FL- α^MeF -Arg- Pro-R-N^MeN [NM36]

NMU2 Emax at 10 μM as % hNmU Emax (human NMU2): 18.4±3.2 % hNmU Emax
NMU1 Emax at 10 μM as % hNmU Emax (human NMU1): 19.6±3.2 % hNmU Emax
Molecule: Pal-Aib -FL- Phe-N^MeR- Pro-R-N^MeN [NM34]

NMU2 Emax at 10 μM as % hNmU Emax (human NMU2): 15.2±3.8 % hNmU Emax
NMU1 Emax at 10 μM as % hNmU Emax (human NMU1): 19.1±1.2 % hNmU Emax
Molecule: Pal-Aib -FL- N^MeF -Arg- Pro-R-N^MeN [NM32]
